# Compound activity: PubChem, Sanford-Burnham Center for Chemical Genomics
# Compounds with a hit are over-represented: about 1.7% of the library has one in this group of screens.
# STEP inh: inhibitors of human striatal-enriched phosphatase STEP; P54829; recombinant STEP, OMFP fluorogenic substrate, fluorescence; inhibition, % at 20 µM; actives 0.25% (n = 360,000);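 active = inhibition at 20 µM, scaled per plate between control wells, above about 37%, limit read from the data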;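 also: 0% = DMSO with enzyme and substrate and 100% = substrate only without enzyme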
# Target sequence (P54829 whole entry, looked up): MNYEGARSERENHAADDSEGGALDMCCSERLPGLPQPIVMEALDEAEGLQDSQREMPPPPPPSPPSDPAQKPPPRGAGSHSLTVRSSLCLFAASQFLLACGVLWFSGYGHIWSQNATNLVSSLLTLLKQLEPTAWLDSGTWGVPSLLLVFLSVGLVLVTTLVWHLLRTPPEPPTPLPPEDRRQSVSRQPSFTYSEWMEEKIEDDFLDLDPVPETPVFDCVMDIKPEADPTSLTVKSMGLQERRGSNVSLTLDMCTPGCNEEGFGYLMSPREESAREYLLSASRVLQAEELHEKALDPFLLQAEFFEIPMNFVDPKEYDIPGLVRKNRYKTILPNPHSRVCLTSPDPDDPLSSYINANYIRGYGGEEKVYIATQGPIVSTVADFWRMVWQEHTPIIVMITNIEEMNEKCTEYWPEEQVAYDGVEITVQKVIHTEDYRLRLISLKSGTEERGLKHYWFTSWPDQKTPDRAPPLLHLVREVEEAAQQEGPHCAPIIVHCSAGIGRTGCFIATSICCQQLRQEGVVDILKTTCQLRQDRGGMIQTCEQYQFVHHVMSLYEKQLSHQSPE
#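 System: STEP phosphatase, cell-free reaction; Buffer or medium: Bis-Tris pH 6.0 buffer with DTT, detergent; Incubation: 20 min at room temperature, dark; Measured by: fluorescence, 480/540 nm.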
# SUMO1-SIM PPI: modulators of human SUMO1-mediated protein-protein interactions; P63165; SUMO1 binding to a labelled peptide, TR-FRET, 1 h; AID 602429; actives 0.33% (n = 360,000); inhibition, % at 20 µM; in the data active = inhibition above about 37%
# DNMT1 block: blocks human DNA methyltransferase DNMT1; inhibition (reported as % activation of signal), % at 10 µM; P26358; actives 0.83% (n = 360,000); DNMT1 molecular beacon, Hinp1I cleavage, fluorescence; in the data active = inhibition above about 50%
# Scp-1 inhibitor: blocks human Scp-1 phosphatase activity; inhibition, % at 20 µM; AID 493091; actives 0.88% (n = 340,000); Recombinant Scp1, phosphopeptide, malachite green phosphate absorbance;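 active = inhibition above about 50% at 20 µM, limit read from the data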;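 also: plate controls were DMSO wells with enzyme for no effect and wells lacking enzyme for full effect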
#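 Material: truncated SCP-1 phosphatase (76-261aa) / Buffer or medium: 50 mM Tris acetate pH 5.5, 0.005% Tween-20, 10 mM MgCl2 / Compound dosing: one concentration, 20 µM, with 1.0% DMSO / Incubation: 45 min room-temperature reaction, 5 min colour, 30 min stabiliser / Detection: colorimetric free-phosphate detection, absorbance 630 nm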
# LMPTP block: blocks human LMPTP phosphatase. P24666. recombinant LMPTP-A, OMFP fluorogenic substrate, fluorescence intensity. inhibition, % at 20 µM. actives 0.22% (n = 360,000);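 active = compounds that cut the enzyme signal by at least half of the control window in the single-dose screen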;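 also: plate controls were DMSO wells with enzyme plus substrate for no effect and substrate without enzyme for full effect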
#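 test system = LMPTP-A | amount = 0.625 nM LMPTP-A final | reagent = fluorogenic phosphatase substrate OMFP at 400 µM final | incubation = 50 min at room temperature | benchmarks = no-enzyme low control, uninhibited high control | medium = Bis-Tris pH 6.0, DTT, detergent | signal = fluorescence intensity of OMFP turnover product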
# Scp-1 conf: Scp-1 (human) inhibition, single-dose confirmed. actives 61% (n = 2,500). inhibition, % at 20 µM. shares compounds with Scp-1 inhibitor. AID 540281. recombinant SCP-1 catalytic domain, phosphate release, malachite green absorbance;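 also: plate controls were DMSO with enzyme for no effect and buffer wells lacking enzyme for full effect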
# Scp-1 MG ctr: counter-screen for Scp-1 inhibitors: colorimetric interference; shares compounds with Scp-1 inhibitor; Colorimetric interference counterscreen, malachite green absorbance 630 nm; apparent inhibition (interference), % at 20 µM; 2,500 tested, under 10 active; AID 540313;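 also: compounds added after enzyme reaction finished so only phosphate colour detection is probed; plate controls were DMSO wells with completed Scp-1 reaction for no effect and substrate wells lacking enzyme for full effect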
# Scp1 DSF: Scp-1 (human) binding by thermal shift | shares compounds with Scp-1 inhibitor | Recombinant SCP1, Sypro Orange thermal shift Tm | thermal shift relative to vanadate control, % at 40 µM | actives 25% (n = 1,500);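 active = substances whose mean melting-temperature shift, as a percentage of the reference inhibitor's shift, reaches about 5.3%, limit read from the data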;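 also: 0% = Tm of DMSO wells and 100% = Tm with sodium orthovanadate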
# * hit, by the source's call; nt = no result shown.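 The calls were made as follows, unless noted: active = inhibition of at least 30% at 20 µM; inactive = the rest.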
SMILES,STEP inh,SUMO1-SIM PPI,DNMT1 block,Scp-1 inhibitor,LMPTP block,Scp-1 conf,Scp-1 MG ctr,others
Cc1nc2ccccc2c(=O)n1/N=C/c1ccc(F)cc1,0,4,2,-7,-2,nt,nt,
Cc1cccc2cc3c(N)c(C#N)sc3nc12,-4,-8,-5,-8,3,nt,nt,
CCCSc1nnc(NC(=O)CSc2sc3c(O)cc(=O)[nH]c3c2C#N)s1,-4,2,-1,70*,0,65*,-16,Scp1 DSF=12*
COC(=O)C[C@@H]1CC[C@@H](NS(=O)(=O)c2ccc(OC)cc2)[C@@H](CO)O1,nt,-4,nt,nt,2,nt,nt,
O=C(CC1Sc2ccccc2NC1=O)Nc1cccc(C(=O)O)c1 (centres undefined),2,8,37,60*,1,36*,-20,Scp1 DSF=-4
O=C1/C(=C\c2cccc([N+](=O)[O-])c2O)SC(=S)N1Cc1ccccc1,6,23,8,73*,9,16,-25,
CCCCN(C(=O)c1cnccn1)c1c(N)n(CCC)c(=O)[nH]c1=O,1,-1,-3,99*,1,-7,-7,
O=C1Nc2ccccc2C1=Nc1ccc(S(=O)(=O)Nc2nccs2)cc1,38,88*,4,80*,3,73*,-5,Scp1 DSF=13*
COc1ccc(/C=N\NC(=O)c2ccc([N+](=O)[O-])c(C)c2)cc1COc1ccccc1C(N)=O,6,54*,-6,67*,1,34*,-8,Scp1 DSF=-3
O=C(NC1CCN(Cc2ccccc2)CC1)c1cccc(S(=O)(=O)Nc2ccc(SC(F)F)cc2)c1,0,4,-3,-2,2,nt,nt,
CCn1ncc(Br)c1C(=O)NC(C)c1ccccc1 (centres undefined),-19,3,1,81*,-1,-1,-5,
CC1=NNC(=O)C1CCC(=O)N/N=C/c1ccco1 (centres undefined),-4,-4,-3,-4,-2,46*,-14,Scp1 DSF=-21
CCCCN(C=O)c1c(CC)nc2ccc(C(=O)Nc3cc(-c4ccccc4)ccc3OC)cn12,2,2,0,nt,8,nt,nt,
COc1ccc(/C=N/Nc2cc(C)nc3c(C)cccc23)cc1,3,-34,45,1,31,nt,nt,
CCC1CCCCN1S(=O)(=O)c1ccc2[nH]c(=O)ccc2c1 (centres undefined),1,2,11,58*,12,49*,0,Scp1 DSF=3
COc1ccc(N2CCN(C(=O)CN(C)S(=O)(=O)c3cnc[nH]3)CC2)cc1,-1,-5,2,54*,1,-18,-16,
C[n+]1ccccc1/C=C/c1ccc(F)c(F)c1,1,-14,4,102*,0,-21,-21,
CCCCNC(=O)NS(=O)(=O)c1ccc(NC(=O)C(NC(N)=O)C(C)CC)cc1 (centres undefined),-3,0,1,-4,-1,nt,nt,
Cc1ccc2[nH]c(O)c(N=NC(=O)c3ccc(NS(=O)(=O)c4cccs4)cc3)c2c1,58*,31,-8,100*,44,58*,-16,Scp1 DSF=-10
CCOc1cc(/C=C/c2cccc[n+]2C)ccc1O,0,-32,0,72*,-2,-12,-14,
COc1ccc(NC(=O)Nc2ccc(N(C)C)cc2)cc1,-4,1,-8,57*,0,-3,-14,
CC(=O)c1ccc(NC(=O)C2CC(=O)N(C(C)C)C2)cc1 (centres undefined),1,5,-3,-7,-1,nt,nt,
O=C(O)COc1ccc2nsnc2c1Cl,3,0,-4,0,0,nt,nt,
CN(Cc1cccc(Cl)c1Cl)C(=O)c1cccc(S(=O)(=O)N2CCN(Cc3ccccc3)CC2)c1,1,5,-3,-5,5,nt,nt,
N#CCC(=O)Nc1ccc(C(=O)OCC(=O)N2CCN(C(=O)c3ccco3)CC2)cc1,-1,22,0,90*,6,64*,1,Scp1 DSF=-2
SMILES,STEP inh,SUMO1-SIM PPI,DNMT1 block,Scp-1 inhibitor,LMPTP block,Scp-1 conf,Scp-1 MG ctr,others
S=C(Nc1ccccc1)c1nc2ccccc2s1,0,-15,-2,-7,2,nt,nt,
COCCOC(=O)c1cc(C(=O)c2cc(Cl)ccc2O)coc1=N,0,1,-3,55*,-1,-11,-16,
CCCCCNC(=O)C(C1CC1)n1c(=O)c(-c2ccccc2)nc2ccccc21 (centres undefined),nt,-9,nt,nt,-1,nt,nt,
O=C(COc1ccc2c(-c3ccccc3)cc(=O)oc2c1)NCCCN1CCOCC1,-2,-16,2,-3,-2,nt,nt,
O=c1c2ccccc2sn1-c1ccc(Cl)cc1,-2,2,-2,nt,0,nt,nt,
Cc1ccc(OCC(=O)NNC(=O)Cn2nnc(-c3ccccc3)n2)cc1,32,-3,1,53*,36,41*,-4,Scp1 DSF=-8
Nc1nonc1-n1nnc(C(=O)N/N=C/c2ccc(Cl)cc2Cl)c1CN1CCCCC1,-1,4,14,1,-2,nt,nt,
Cc1cc(C)c2c(=N)c3ccccc3n(CCCCCCCCn3c4ccccc4c(=N)c4c(C)cc(C)nc43)c2n1,11,95*,13,59*,87*,5,15,
